Reference: ChEMBL document CHEMBL3421570, “Combinatorial Libraries As a Tool for the Discovery of Novel, Broad-Spectrum Antibacterial Agents Targeting the ESKAPE Pathogens” (J Med Chem, 2015)
pIC50: −log10 of the molar value. Converted amounts (≈) assume the structure as drawn. The source made the active and inactive calls. The rule behind the calls is not given here.

Key:
Staphylococcus aureus [1] = assay: Induction of spontaneous mutation in Staphylococcus aureus at 2 to 10 MIC; type: functional, organism-based
Acinetobacter baumannii [2] = assay: Antimicrobial activity against Acinetobacter baumannii assessed as inhibition of microbial growth after 24 hrs; type: functional
Summary of the method: (§1)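 Broth microdilution against multidrug-resistant clinical ESKAPE isolates. Overnight cultures (TSB for Gram-positives, LB for Gram-negatives) diluted 1:1000 in fresh medium, compound in DMF (≤2.0% DMF) added at decreasing concentrations, 37°C.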

[3] = Cytotoxicity against human A549 cells assessed as cell viability recovery up to 225 uM after 48 hrs by MTT assay; type: cell-based; details: read-out: Activity
Summary of the method: (§2)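 A549 cells grown in F-12K with L-glutamine, 10% FBS, 1% penicillin-streptomycin, seeded at 1.0 × 10^5 ml−1, allowed to adhere 24 h (37°C, 5% CO2), then exposed to compound in 45% w/v (2-hydroxypropyl)-β-cyclodextrin vehicle for 48 h. MTT 4 h, formazan solubilized in DMSO, absorbance 540 nm. Percent recovery versus vehicle-only; IC50 derived; at least three independent experiments.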

Enterococcus faecium [4] = assay: Bactericidal activity against Enterococcus faecium after 24 hrs; type: functional
Enterobacter cloacae [5] = assay: Antimicrobial activity against Enterobacter cloacae isolate 1446 assessed as inhibition of microbial growth in presence of 100 uM efflux pump inhibitor reserpine after 24 hrs; type: functional, organism-based
[6] = Selectivity index, ratio of IC50 for human A549 cells to MIC for Enterobacter cloacae
A549 = assay: Cytotoxicity against human A549 cells after 48 hrs by MTT assay; type: cell-based; details: A549, 48 h; summary of the method: as §2
Enterococcus faecium [7] = assay: Induction of spontaneous mutation in Enterococcus faecium at 2 to 10 MIC; type: functional, organism-based
Klebsiella pneumoniae [8] = assay: Induction of spontaneous mutation in Klebsiella pneumoniae at 2 to 10 MIC; type: functional, organism-based
Staphylococcus aureus [9] = assay: Bactericidal activity against Staphylococcus aureus after 24 hrs; type: functional
Staphylococcus aureus [10] = assay: Antibiofilm activity against Staphylococcus aureus incubated for 24 hrs followed by biofilm resuspension in PBS and measured after 24 hrs; type: functional
Summary of the method: (§3)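 Biofilms grown 24 h in 96-well plates from overnight cultures standardized to OD600 0.5 in fresh medium (human serum only for S. aureus; TSB for Gram-positives, LB for Gram-negatives). Medium then replaced with fresh medium containing a concentration range above and below MIC, 37°C overnight. After 24 h biofilm resuspended in PBS, serially diluted, plated in duplicate, CFU counted after 24 h at 37°C. Activity relative to untreated; three technical replicates; MBEC50 reported.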

Enterobacter cloacae [11] = assay: Induction of spontaneous mutation in Enterobacter cloacae at 2 to 10 MIC; type: functional, organism-based
Staphylococcus aureus [12] = assay: Bactericidal activity against methicillin-resistant Staphylococcus aureus at MIC measured after drug wash out after 120 mins by time kill assay; type: functional
Summary of the method: (§4)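 MRSA from stationary phase was regrown 3 h in TSB and seeded at OD600 0.5. […] After 120 min, cells were centrifuged and washed, serially diluted and plated for CFU. Percent recovery is relative to no-drug controls.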

Pseudomonas aeruginosa [13] = assay: Bactericidal activity against Pseudomonas aeruginosa after 24 hrs; type: functional
[14] = Selectivity index, ratio of IC50 for human A549 cells to MIC for Acinetobacter baumannii
Pseudomonas aeruginosa [15] = assay: Antibiofilm activity against Pseudomonas aeruginosa incubated for 24 hrs followed by biofilm resuspension in PBS and measured after 24 hrs; type: functional; summary of the method: as §3
Enterococcus faecium [16] = assay: Antimicrobial activity against Enterococcus faecium assessed as inhibition of microbial growth at 45 uM after 24 hrs; type: functional, organism-based
Summary of the method: (§5)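 Broth microdilution single-concentration read: overnight cultures diluted 1:1000, compound in DMF (≤2.0%) added, 37°C for 24 h, growth inhibition scored visually by lack of turbidity; triplicate. Gram-positives grown in TSB, Gram-negatives in LB.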

Acinetobacter baumannii [17] = assay: Antibiofilm activity against Acinetobacter baumannii incubated for 24 hrs followed by biofilm resuspension in PBS and measured after 24 hrs; type: functional; summary of the method: as §3
Acinetobacter baumannii [18] = assay: Induction of spontaneous mutation in Acinetobacter baumannii at 2 to 10 MIC; type: functional, organism-based
Pseudomonas aeruginosa [19] = assay: Antimicrobial activity against Pseudomonas aeruginosa assessed as inhibition of microbial growth after 24 hrs; type: functional; summary of the method: as §1
Enterobacter cloacae [20] = assay: Antimicrobial activity against Enterobacter cloacae assessed as inhibition of microbial growth after 24 hrs; type: functional; summary of the method: as §1
Enterobacter cloacae [21] = assay: Ratio of MIC for Enterobacter cloacae measured after 8 cycle passage to MIC for wild type Enterobacter cloacae; type: functional
Acinetobacter baumannii [22] = assay: Ratio of MIC for Acinetobacter baumannii measured after 8 cycle passage to MIC for wild type Acinetobacter baumannii; type: functional
Enterococcus faecium [23] = assay: Antibiofilm activity against Enterococcus faecium incubated for 24 hrs followed by biofilm resuspension in PBS and measured after 24 hrs; type: functional; summary of the method: as §3
Enterobacter cloacae [24] = assay: Bactericidal activity against Enterobacter cloacae after 24 hrs; type: functional
Pseudomonas aeruginosa [25] = assay: Induction of spontaneous mutation in Pseudomonas aeruginosa at 2 to 10 MIC; type: functional, organism-based; details: 2 to 10 x MIC
Enterobacter cloacae [26] = assay: Antibiofilm activity against Enterobacter cloacae incubated for 24 hrs followed by biofilm resuspension in PBS and measured after 24 hrs; type: functional; summary of the method: as §3
[27] = Selectivity index, ratio of IC50 for human A549 cells to MIC for Pseudomonas aeruginosa
[28] = Induction of hemolysis in human RBC at 10 uM incubated for 15 mins; type: cell-based, Erythrocyte; details: red blood cells, read-out: Activity
Summary of the method: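 Human RBCs from whole blood, resuspended 20% v/v in HA buffer (NaCl, CaCl2), compound 10 μM, 15 min at 37°C. Centrifuged 5,500 g for 1 min, supernatant OD543 read. Percent hemolysis against DMF vehicle (0%) and 1.0% Triton X-100 (100%); triplicate.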

Staphylococcus aureus [29] = assay: Bactericidal activity against methicillin-resistant Staphylococcus aureus assessed as cell survival recovery at MIC measured after drug wash out after 120 mins by time kill assay; type: functional; summary of the method: as §4
Pseudomonas aeruginosa [30] = assay: Antimicrobial activity against Pseudomonas aeruginosa assessed as inhibition of microbial growth at 45 uM after 24 hrs; type: functional, organism-based; summary of the method: as §5
Staphylococcus aureus [31] = assay: Antimicrobial activity against Staphylococcus aureus USA300 strain FPR3757 infected in mouse model of lethal peritonitis assessed as mouse survival at 2 uM, im dosed 1 hr post infection and measured after 5 days post infection; type: functional, organism-based
Summary of the method: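 Mice, six per group, infected i.p. with 1 × 10^8 CFU ml−1 S. aureus USA300 FPR3757 in PBS with 5% mucin. Compound given i.m. at 2 μM 1 h later; vehicle 45% w/v (2-hydroxypropyl)-β-cyclodextrin in water i.v.; vancomycin i.v. as control. Monitored twice daily for 5 days, pre-moribund animals euthanized. Survival compared by log-rank test.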

Staphylococcus aureus [32] = assay: Antimicrobial activity against Staphylococcus aureus assessed as inhibition of microbial growth at 45 uM after 24 hrs; type: functional, organism-based; summary of the method: as §5
Staphylococcus aureus [33] = assay: Antimicrobial activity against Staphylococcus aureus assessed as inhibition of microbial growth after 24 hrs; type: functional; summary of the method: as §1
Klebsiella pneumoniae [34] = assay: Antimicrobial activity against Klebsiella pneumoniae assessed as inhibition of microbial growth after 24 hrs; type: functional; summary of the method: as §1
[35] = Selectivity index, ratio of IC50 for human A549 cells to MIC for Enterococcus faecium
Staphylococcus aureus [36] = assay: Ratio of MIC for Staphylococcus aureus measured after 8 cycle passage to MIC for wild type Staphylococcus aureus; type: functional
[37] = Cytotoxicity against human A549 cells assessed as cell viability recovery at 45 uM after 48 hrs by MTT assay; type: cell-based; details: read-out: Activity; summary of the method: as §2
[38] = Selectivity index, ratio of IC50 for human A549 cells to MIC for Klebsiella pneumoniae
Klebsiella pneumoniae [39] = assay: Antimicrobial activity against Klebsiella pneumoniae assessed as inhibition of microbial growth at 45 uM after 24 hrs; type: functional, organism-based; summary of the method: as §5
Enterococcus faecium [40] = assay: Antimicrobial activity against Enterococcus faecium assessed as inhibition of microbial growth after 24 hrs; type: functional; summary of the method: as §1
Klebsiella pneumoniae [41] = assay: Ratio of MIC for Klebsiella pneumoniae measured after 8 cycle passage to MIC for wild type Klebsiella pneumoniae; type: functional
Klebsiella pneumoniae [42] = assay: Antibiofilm activity against Klebsiella pneumoniae incubated for 24 hrs followed by biofilm resuspension in PBS and measured after 24 hrs; type: functional; summary of the method: as §3
Staphylococcus aureus [43] = assay: Effect on bacterial density of methicillin-resistant Staphylococcus aureus at MIC measured over 2 hrs period by time kill assay; type: functional, organism-based
Klebsiella pneumoniae [44] = assay: Bactericidal activity against Klebsiella pneumoniae after 24 hrs; type: functional
Acinetobacter baumannii [45] = assay: Antimicrobial activity against Acinetobacter baumannii assessed as inhibition of microbial growth at 45 uM after 24 hrs; type: functional, organism-based; summary of the method: as §5
Acinetobacter baumannii [46] = assay: Bactericidal activity against Acinetobacter baumannii after 24 hrs; type: functional
Enterobacter cloacae [47] = assay: Antimicrobial activity against Enterobacter cloacae assessed as inhibition of microbial growth at 45 uM after 24 hrs; type: functional, organism-based; summary of the method: as §5
[48] = Selectivity index, ratio of IC50 for human A549 cells to MIC for Staphylococcus aureus

In the case of `CCCCCCCN1C(=N)N(CCCC[C@H]2CNC(=N)N2CCc2cccc(C(F)(F)F)c2)C[C@@H]1CC1CCCCC1`, the Activity (Staphylococcus aureus [1]) was “inactive”, the MIC (Acinetobacter baumannii [2]) was 1.5 µM and the viability at 48 h [3] was no less than 33%. The MBC90 (Enterococcus faecium [4]) was 3.3 µM (≈ 1.95 µg/mL), the “growth inhibition (GI)” value (Enterobacter cloacae [5]) was “Active” and the “Selectivity Index” value [6] was 43. The pIC50 (A549) was 4.18, the Activity (Enterococcus faecium [7]) was “inactive” and the Activity (Klebsiella pneumoniae [8]) was “inactive”. For the same molecule, the MBC90 (Staphylococcus aureus [9]) was 3.3 µM (≈ 1.95 µg/mL), the MBEC50 (Staphylococcus aureus [10]) was 4.4 µM and the Activity (Enterobacter cloacae [11]) was “inactive”. For the same molecule, the “fold change (FC)” value (Staphylococcus aureus [12]) was 2.5, the MBC90 (Pseudomonas aeruginosa [13]) was 14 µM (≈ 8.27 µg/mL) and the “Selectivity Index” value [14] was 43. The MBEC50 (Pseudomonas aeruginosa [15]) was 46 µM, the “growth inhibition (GI)” value (Enterococcus faecium [16]) was “Active” and the MBEC50 (Acinetobacter baumannii [17]) was 13 µM. For the same molecule, the Activity (Acinetobacter baumannii [18]) was “inactive”, the MIC (Pseudomonas aeruginosa [19]) was 1.5 µM and the MIC (Enterobacter cloacae [20]) was 1.5 µM. The Ratio (Enterobacter cloacae [21]) was “<=8”, the Ratio (Acinetobacter baumannii [22]) was “<=8” and the MBEC50 (Enterococcus faecium [23]) was 26 µM. The MBC90 (Enterobacter cloacae [24]) was 6.4 µM (≈ 3.78 µg/mL), the Activity (Pseudomonas aeruginosa [25]) was “inactive” and the MBEC50 (Enterobacter cloacae [26]) was 15 µM. The “Selectivity Index” value [27] was 43, the hemolysis at 0.25 h, 10 µM [28] was 0.34% and the Survival (Staphylococcus aureus [29]) was 0.2%. The “growth inhibition (GI)” value (Pseudomonas aeruginosa [30]) was “Active”, the Activity (Staphylococcus aureus [31]) was “Active” and the “growth inhibition (GI)” value (Staphylococcus aureus [32]) was “Active”. For the same molecule, the MIC (Staphylococcus aureus [33]) was 1.5 µM, the MIC (Klebsiella pneumoniae [34]) was 1.5 µM and the “Selectivity Index” value [35] was 43. For the same molecule, the Ratio (Staphylococcus aureus [36]) was 4, the viability at 48 h, 45 µM [37] was greater than 60% and the “Selectivity Index” value [38] was 43. The “growth inhibition (GI)” value (Klebsiella pneumoniae [39]) was “Active”, the MIC (Enterococcus faecium [40]) was 1.5 µM and the Ratio (Klebsiella pneumoniae [41]) was “<=8”. The MBEC50 (Klebsiella pneumoniae [42]) was 4.8 µM, the Activity (Staphylococcus aureus [43]) was “inactive” and the MBC90 (Klebsiella pneumoniae [44]) was 2.2 µM (≈ 1.3 µg/mL). For the same molecule, the “growth inhibition (GI)” value (Acinetobacter baumannii [45]) was “Active”, the MBC90 (Acinetobacter baumannii [46]) was 3.2 µM (≈ 1.89 µg/mL) and the “growth inhibition (GI)” value (Enterobacter cloacae [47]) was “Active”. The “Selectivity Index” value [48] was 43.
